≈ marks a conversion by molar mass, not a printed value. Read-outs that look alike come from different tables or passages of the source. Ends that are not written are not given here.
Key:
[1] = tested on: Gram‐positive and Gram‐negative bacteria; details: G+ = Gram‐positive bacteria; cited from earlier work
[2] = tested on: Gram‐positive pathogens (S. aureus, Enterococcus faecalis, Streptococcus spp., Bacillus anthracis, Clostridioides difficile, Propionibacterium acnes, Mycobacter); details: cited from earlier work
[3] = tested on: Pseudomonas aeruginosa E411‐17; assay: Broth microdilution MIC, P. aeruginosa E411-17; type: cell-based; details: TSB, 37 °C, 18–20 h
Method in brief: (§1)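 Log-phase cultures (OD600 ≈ 0.5) grown in tryptic soy broth were diluted to 0.001 OD and added to serially diluted test compound. Peptide stocks were freshly made in autoclaved water and quantitated by UV. Plates were incubated at 37 °C for 18–20 h and read at 630 nm for growth.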

Escherichia coli E423‐17 = assay: Broth microdilution MIC, E. coli E423-17; type: cell-based; details: TSB, 37 °C, 18–20 h
Method in brief: as §1

[4] = tested on: Staphylococcus aureus USA300 LAC; assay: Broth microdilution MIC, S. aureus USA300 LAC; type: cell-based; details: for Antibacterial minimal inhibitory concentration, Staphylococcus aureus USA300 LAC: broth microdilution, 37 °C, 18–20 h, read at 630 nm; for MIC, S. aureus clinical strain USA300: Table 5, broth microdilution; for MIC: Staphylococcus aureus
Method in brief: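 Broth microdilution was run in tryptic soy broth. Log-phase USA300 LAC (OD600 ≈ 0.5) was diluted to 0.001 OD over serially diluted test compound, incubated 18–20 h at 37 °C and read at 630 nm. For medium effects the broth was adjusted to pH 5.5, 6.8, 7.4 or 8.0, brought to 100 mM NaCl, or supplemented with 1, 5 or 10% human serum.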

[5] = tested on: Klebsiella pneumoniae E406‐17; assay: Broth microdilution MIC, K. pneumoniae E406-17; type: cell-based; details: TSB, 37 °C, 18–20 h
Method in brief: as §1

[6] = tested on: Staphylococcus epidermidis 1457; assay: Broth microdilution MIC, S. epidermidis 1457; type: cell-based; details: TSB, 37 °C, 18–20 h
Method in brief: as §1

[7] = tested on: Acinetobacter baumannii B28‐16; assay: Broth microdilution MIC, A. baumannii B28-16; type: cell-based; details: TSB, 37 °C, 18–20 h
Method in brief: as §1

S. aureus Mu50 = assay: Antibacterial assay, S. aureus clinical strain Mu50; type: cell-based, Staphylococcus aureus; details: broth microdilution, TSB
Method in brief: as §1

S. aureus Newman = assay: Antibacterial assay, S. aureus clinical strain Newman; type: cell-based, Staphylococcus aureus; details: broth microdilution, TSB
Method in brief: as §1

[8] = tested on: Nafcillin‐resistant S. aureus USA300; assay: Antibacterial assay, nafcillin-resistant S. aureus USA300; type: cell-based, Staphylococcus aureus
Method in brief: as §1

S. aureus USA200 = assay: Antibacterial assay, S. aureus clinical strain USA200; type: cell-based, Staphylococcus aureus; details: broth microdilution, TSB
Method in brief: as §1

S. aureus USA400 = assay: Antibacterial assay, S. aureus clinical strain USA400; type: cell-based, Staphylococcus aureus; details: broth microdilution, TSB
Method in brief: as §1

[9] = tested on: S. aureus USA300 membranes; assay: Membrane permeabilization; type: cell-based, Staphylococcus aureus; details: in PBS, 4 × MIC (YZ103 16 μM, YZ105 4 μM, nafcillin 2 μM, linezolid 16 μM, LL‐37 16 μM), 20 μM propidium iodide, 37 °C
[10] = tested on: S. aureus USA300 membrane potential; assay: Membrane depolarization; type: cell-based, Staphylococcus aureus; details: DiBAC4(3) 500 nM; YZ105 8 μM, nafcillin 4 μM, linezolid 32 μM; Triton X‐100 positive control
Method in brief: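 USA300 was grown in TSB to exponential phase, washed twice with PBS, and resuspended in PBS with 25 mM glucose (15 min, 37 °C). DiBAC4(3) was added to 500 nM. Baseline fluorescence (ex 485/em 520 nm) was read for 20 min. Test compound was then added and reading continued for 40 min, with Triton X-100 as positive control.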

S. aureus USA300 = assay: Killing kinetics of exponential bacteria; type: cell-based, Staphylococcus aureus; details: 4 × MIC (YZ105 4 uM, nafcillin 2 μM, linezolid 16 μM), 2 h, exponential phase bacteria, colony counting
[11] = tested on: S. aureus USA300 LAC biofilms; assay: Effect on 24 h preformed biofilms; type: cell-based, Staphylococcus aureus
Method in brief: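 Biofilms were formed for 24 h at 37 °C from exponential-phase USA300 LAC. After PBS washes they were exposed to test compound in fresh TSB for 24 h at 37 °C. Following further washes, viable cells were measured by XTT (2 h, 37 °C, A450, blank of medium plus XTT). Results are given as % growth relative to untreated (100%), with water-treated and uninoculated controls; mean ± SD, p < 0.05.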

[12] = USA300, pH 5.5, read-out: MIC against S. aureus USA300, pH 5.5
[13] = USA300, pH 6.8, read-out: MIC against S. aureus USA300, pH 6.8
[14] = USA300, pH 7.4, read-out: MIC against S. aureus USA300, pH 7.4
[15] = USA300, pH 8, read-out: MIC against S. aureus USA300, pH 8
[16] = USA300, read-out: MIC against S. aureus USA300, 100 mM NaCl

teixobactin
Activity spectrum [1]: Mainly G+ | MIC [2]: 5 to 250 ng/mL

FLSKILSTLRILF-NH2 [YZ107]
Antibacterial minimal inhibitory concentration, Pseudomonas aeruginosa E411‐17 [3]: 8 to 16 µM | Antibacterial minimal inhibitory concentration, Escherichia coli E423‐17 (Escherichia coli E423‐17): 8 µM | Antibacterial minimal inhibitory concentration, Staphylococcus aureus USA300 LAC ([4]; TSB): 2 µM | Antibacterial minimal inhibitory concentration, Klebsiella pneumoniae E406‐17 [5]: >16 µM | Antibacterial minimal inhibitory concentration, Staphylococcus epidermidis 1457 [6]: 2 µM | Antibacterial minimal inhibitory concentration, Acinetobacter baumannii B28‐16 [7]: 4 to 8 µM

FLSQILSTLRILL-NH2 [YZ105]
MIC, S. aureus clinical strain Mu 50 (S. aureus Mu50): 2 µM | Antibacterial minimal inhibitory concentration, Pseudomonas aeruginosa E411‐17 [3]: >16 µM | Antibacterial minimal inhibitory concentration, Escherichia coli E423‐17 (Escherichia coli E423‐17): >16 µM | MIC against S. aureus USA300, pH 5.5 ([4]; TSB adjusted to pH 5.5): 4–8 μM | MIC against S. aureus USA300, pH 6.8 ([4]; TSB adjusted to pH 6.8): 2 μM | MIC against S. aureus USA300, pH 8 ([4]; TSB adjusted to pH 8.0): <0.5 μM | MIC against S. aureus USA300, 100 mM NaCl ([4]; TSB with 100 mM NaCl added): 2 µM | MIC against S. aureus USA300, 1% serum ([4]; TSB with 1% human serum): 2 µM | MIC against S. aureus USA300, 5% serum ([4]; TSB with 5% human serum): 8 µM | MIC against S. aureus USA300, 10% serum ([4]; TSB with 10% human serum): 8 to 16 µM | MIC against S. aureus USA300, pH 7.4 ([4]; TSB, pH 7.4 (normal condition)): 1–2 μM | MIC, S. aureus clinical strain USA300 ([4]; TSB): 1 µM | Antibacterial minimal inhibitory concentration, Staphylococcus aureus USA300 LAC ([4]; TSB): 1 µM | MIC, S. aureus clinical strain Newman (S. aureus Newman): 2 µM | Antibacterial minimal inhibitory concentration, Klebsiella pneumoniae E406‐17 [5]: >16 µM | MIC, Nafcillin‐resistant USA300 ([8]; broth microdilution, TSB): 2 µM | MIC, S. aureus clinical strain USA200 (S. aureus USA200): 1 µM | Antibacterial minimal inhibitory concentration, Staphylococcus epidermidis 1457 [6]: 1 µM | MIC, S. aureus clinical strain USA400 (S. aureus USA400): 1 µM | Antibacterial minimal inhibitory concentration, Acinetobacter baumannii B28‐16 [7]: >16 µM

LL‐37: human cathelicidin LL‐37 (LLGDFFRKSKEKIGKEFKRIVQRIKDFLRNLVPRTES; Antibacterial peptide LL-37; UniProt P49913 134-170, looked up)
Membrane permeabilization (propidium iodide fluorescence) [9]: steady increase in fluorescence with time

FLSKILSTLRILL-NH2 [YZ106]
Antibacterial minimal inhibitory concentration, Pseudomonas aeruginosa E411‐17 [3]: >16 µM | Antibacterial minimal inhibitory concentration, Escherichia coli E423‐17 (Escherichia coli E423‐17): 8 to 16 µM | Antibacterial minimal inhibitory concentration, Staphylococcus aureus USA300 LAC ([4]; TSB): 2 µM | Antibacterial minimal inhibitory concentration, Klebsiella pneumoniae E406‐17 [5]: >16 µM | Antibacterial minimal inhibitory concentration, Staphylococcus epidermidis 1457 [6]: 1 to 2 µM | Antibacterial minimal inhibitory concentration, Acinetobacter baumannii B28‐16 [7]: 8 µM

CC[C@H](C)[C@H](NC(=O)[C@H](CCCNC(=N)N)NC(=O)[C@H](C)NC(=O)[C@@H](NC(=O)[C@H](CO)NC(=O)[C@@H](NC(=O)[C@@H](NC(=O)[C@H](CCC(N)=O)NC(=O)[C@H](CO)NC(=O)[C@@H](NC(=O)[C@@H](N)Cc1ccccc1)[C@@H](C)CC)[C@@H](C)CC)[C@@H](C)CC)[C@@H](C)O)C(=O)N[C@@H](CC(C)C)C(=O)N[C@@H](CC(C)C)C(N)=O [YZ104]
Antibacterial minimal inhibitory concentration, Pseudomonas aeruginosa E411‐17 [3]: >16 µM | Antibacterial minimal inhibitory concentration, Escherichia coli E423‐17 (Escherichia coli E423‐17): >16 µM | Antibacterial minimal inhibitory concentration, Staphylococcus aureus USA300 LAC ([4]; TSB): >16 µM | Antibacterial minimal inhibitory concentration, Klebsiella pneumoniae E406‐17 [5]: >16 µM | Antibacterial minimal inhibitory concentration, Staphylococcus epidermidis 1457 [6]: >16 µM | Antibacterial minimal inhibitory concentration, Acinetobacter baumannii B28‐16 [7]: >16 µM

CC(=O)NC[C@H]1CN(c2ccc(N3CCOCC3)c(F)c2)C(=O)O1 [Linezolid, linezolid, reference compound]
Membrane depolarization [10]: neither nafcillin nor linezolid was able to | MIC [4, 12]: 4 µM (≈ 1.35 µg/mL) | MIC [4, 13]: 4 µM (≈ 1.35 µg/mL) | MIC [4, 14]: 4 µM (≈ 1.35 µg/mL) | MIC [4, 15]: 4 to 8 µM (≈ 1.35 to 2.7 µg/mL) | MIC [4, 16]: 4 µM (≈ 1.35 µg/mL) | Reduction of MRSA counts (CFU) in killing kinetics (S. aureus USA300): 1 log | Membrane permeabilization (propidium iodide fluorescence) [9]: neither nafcillin nor linezolid permeabilized the membranes | Effect on 24 h preformed biofilms in combination ([11]; in the presence of 2 μM YZ105, XTT): became more effective

CC[C@H](C)[C@H](NC(=O)[C@H](CCCNC(=N)N)NC(=O)[C@H](C)NC(=O)[C@@H](NC(=O)[C@H](CO)NC(=O)[C@@H](NC(=O)[C@@H](NC(=O)[C@H](CCC(N)=O)NC(=O)[C@H](CO)NC(=O)[C@@H](NC(=O)[C@@H](N)Cc1ccccc1)[C@@H](C)CC)[C@@H](C)CC)[C@@H](C)CC)[C@@H](C)O)C(N)=O [YZ103]
MIC, S. aureus clinical strain Mu 50 (S. aureus Mu50): >32 µM | Antibacterial minimal inhibitory concentration, Pseudomonas aeruginosa E411‐17 [3]: >16 µM | Antibacterial minimal inhibitory concentration, Escherichia coli E423‐17 (Escherichia coli E423‐17): >16 µM | MIC, S. aureus clinical strain USA300 ([4]; TSB): >32 µM | Antibacterial minimal inhibitory concentration, Staphylococcus aureus USA300 LAC ([4]; TSB): >16 µM | MIC, S. aureus clinical strain Newman (S. aureus Newman): >32 µM | Antibacterial minimal inhibitory concentration, Klebsiella pneumoniae E406‐17 [5]: >16 µM | MIC, S. aureus clinical strain USA200 (S. aureus USA200): >32 µM | Antibacterial minimal inhibitory concentration, Staphylococcus epidermidis 1457 [6]: >16 µM | MIC, S. aureus clinical strain USA400 (S. aureus USA400): >32 µM | Antibacterial minimal inhibitory concentration, Acinetobacter baumannii B28‐16 [7]: >16 µM

CCOc1ccc2ccccc2c1C(=O)N[C@@H]1C(=O)N2[C@@H]1SC(C)(C)[C@@H]2C(=O)O [Nafcillin, nafcillin, reference compound]
Membrane depolarization [10]: neither nafcillin nor linezolid was able to | MIC [4, 12]: 0.5 µM (≈ 0.207 µg/mL) | MIC [4, 13]: 1 µM (≈ 0.414 µg/mL) | MIC [4, 14]: 0.5 to 1 µM (≈ 0.207 to 0.414 µg/mL) | MIC [4, 15]: 1 µM (≈ 0.414 µg/mL) | MIC [4, 16]: 1 to 2 µM (≈ 0.414 to 0.829 µg/mL) | Increase of MIC values by serum ([4]; TSB with human serum compared with normal TSB): 4–8 fold | Reduction of MRSA counts (CFU) in killing kinetics (S. aureus USA300): barely reduced bacterial burden | Membrane permeabilization (propidium iodide fluorescence) [9]: neither nafcillin nor linezolid permeabilized the membranes | MIC ([8]; Staphylococcus aureus, USA300, read-out: MIC, Nafcillin‐resistant USA300): 1020 µM (≈ 424 µg/mL) | Effect on 24 h preformed biofilms ([11]; 24 h treatment in TSB, live cells by XTT at 450 nm, relative to untreated (100%)): did not display a clear effect
